Results published in ChEMBL document CHEMBL1125740, “Heterocyclic quinones. 17. A new in vivo active antineoplastic drug: 6,7-bis(1-aziridinyl)-4-[[3-(N,N-dimethylamino)propyl]amino]-5,8- quinazolinedione” (J Med Chem, 1991).
Several values for one entry are separate records, joined by “and”; a condition that tells them apart may be missing. Equal values may be shown once.

How the values were obtained:
[1] = Compound was evaluated in vivo for antitumor activity against mammary adenocarcinoma 16/C after injecting the compound intravenously for median tumor burden; format: functional, Mus musculus
Summary of the method: (§1)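 30-60 mg tumor fragments implanted sc by trocar on day 0 into C57Bl/6-derived hosts (B16) or C3H/He-derived hosts (16/C). Drug given iv on days 6, 9 and 13 (B16) or 6, 9 and 12 (16/C), 10 mice per group. Tumors measured by caliper. T/C % taken from median tumor burden of treated vs control groups on day 15 (B16) or day 14 (16/C). Body weight change per mouse recorded at nadir.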

P388 [2] = assay: Compound was evaluated in vivo for antitumor activity after intraperitoneal administration against P388/L-PAM(14) for mortality range at an optimal dose of 0.5 mg/kg/injection at one day schedule.; format: functional, Mus musculus
L1210 [3] = assay: Compound was evaluated in vivo for antitumor activity after intraperitoneal administration against L1210(935) for tumor free survivors at an optimal dose of 0.5 mg/kg/injection at 1,4,7,11 day schedule.; format: functional, Mus musculus
Summary of the method: (§2)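 L1210 leukemia, maintained in DBA/2 mice, was given ip as 10⁵ cells on day 0 to F1 hybrid or strain-of-origin mice over 18 g, in groups of 8. Dosing was ip from day 1, and mortality was checked daily. Median day of death counts dying mice only. %ILS = 100×(treated − control median day of death)/control median. Tumor-free survivors were counted on day 60. Weight change is g/mouse at nadir.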

P388 [4] = assay: Compound was evaluated in vivo for antitumor activity after intraperitoneal administration against P388 (1303) for % increase in life span at an optimal dose of 0.75 mg/kg/injection; format: functional; conditions: Mus musculus, P388, ip
P388 [5] = assay: Compound was evaluated in vivo for antitumor activity after intraperitoneal administration against P388 (1313) for total dose at an optimal dose of 0.5 mg/kg/injection; format: functional, Mus musculus
P388 [6] = assay: Compound was evaluated in vivo for antitumor activity after intraperitoneal administration against P388/L-PAM(14) for median day of death at an optimal dose of 1 mg/kg/injection; format: functional, Mus musculus
P388 [7] = assay: Compound was evaluated in vivo for antitumor activity after intraperitoneal administration against P388/L-PAM(14) for change in body weight at an optimal dose of 0.4 mg/kg/injection at 1,2,3,4 day schedule.; format: functional, Mus musculus
L1210 [8] = assay: Compound was evaluated in vivo for antitumor activity after intraperitoneal administration against L1210(935)for % increase in life span at an optimal dose of 0.4 mg/kg/injection at 1-4 day schedule.; format: functional; conditions: Mus musculus, L1210, ip; summary of the method: as §2
P388 [9] = assay: Compound was evaluated in vivo for antitumor activity after intraperitoneal administration against P388/L-PAM(14) for mortality range at an optimal dose of 0.25 mg/kg/injection at 1,4,7,11 day schedule.; format: functional, Mus musculus
P388 [10] = assay: Compound was evaluated in vivo for antitumor activity after intraperitoneal administration against P388/L-PAM(14) for % increase in life span at an optimal dose of 1 mg/kg/injection; format: functional; conditions: Mus musculus, P388, ip
P388 [11] = assay: Compound was evaluated in vivo for antitumor activity after intraperitoneal administration against P388/L-PAM(12) for % increase in life span at an optimal dose of 0.75 mg/kg/injection; format: functional; conditions: Mus musculus, P388, ip
L1210 [12] = assay: Compound was evaluated in vivo for antitumor activity after intraperitoneal administration against L1210(935) for median day of death at an optimal dose of 0.4 mg/kg/injection at 1-4 day schedule.; format: functional, Mus musculus; summary of the method: as §2
P388 [13] = assay: Compound was evaluated in vivo for antitumor activity after intraperitoneal administration against P388/L-PAM(14) for tumor free survivors at an optimal dose of 0.25 mg/kg/injection at 1,4,7,11 day schedule.; format: functional, Mus musculus
P388 [14] = assay: Compound was evaluated in vivo for antitumor activity after intraperitoneal administration against P388/L-PAM(14) for % increase in life span at an optimal dose of 0.4 mg/kg/injection at 1,2,3,4 day schedule.; format: functional; conditions: Mus musculus, P388, ip
P388 [15] = assay: Compound was evaluated in vivo for antitumor activity after intraperitoneal administration against P388/L-PAM(14) for change in body weight at an optimal dose of 1 mg/kg/injection; format: functional, Mus musculus
B16 = assay: Compound was evaluated in vivo for antitumor activity against B16 melanoma after injecting the compound intravenously for median tumor burden; format: functional, Mus musculus; summary of the method: as §1
L1210 [16] = assay: Compound was evaluated in vivo for antitumor activity after intraperitoneal administration against L1210(935) for total dose at an optimal dose of 0.125 mg/kg/injection at 1,4,7,11day schedule.; format: functional, Mus musculus; summary of the method: as §2
M5076 = assay: Compound was evaluated in vivo for antitumor activity against M5076 after injecting the compound intravenously for total dose.; format: functional, Mus musculus
L1210 [17] = assay: Compound was evaluated in vivo for antitumor activity after intraperitoneal administration against L1210(935) for median day of death at an optimal dose of 0.5 mg/kg/injection at 1 day schedule.; format: functional, Mus musculus; summary of the method: as §2
P388 [18] = assay: Compound was evaluated in vivo for antitumor activity after intraperitoneal administration against P388/L-PAM(14) for % increase in life span at an optimal dose of 0.125 mg/kg/injection at 1,4,7,11 day schedule.; format: functional; conditions: Mus musculus, P388, ip
P388 [19] = assay: Compound was evaluated in vivo for antitumor activity after intraperitoneal administration against P388/L-PAM(14) for % increase in life span at an optimal dose of 0.5 mg/kg/injection at 1,4,7,11 day schedule.; format: functional; conditions: Mus musculus, P388, ip
L1210 [20] = assay: Compound was evaluated in vivo for antitumor activity after intraperitoneal administration against L1210(935) for total dose at an optimal dose of 0.1 mg/kg/injection at 1-4 day schedule.; format: functional, Mus musculus; summary of the method: as §2
L1210 [21] = assay: Compound was evaluated in vivo for antitumor activity after intraperitoneal administration against L1210(935) for median day of death at an optimal dose of 1 mg/kg/injection at 1 day schedule.; format: functional, Mus musculus; summary of the method: as §2
P388 [22] = assay: Compound was evaluated in vivo for antitumor activity after intraperitoneal administration against P388/L-PAM(14) for median day of death at an optimal dose of 0.5 mg/kg/injection at one day schedule.; format: functional, Mus musculus
L1210 [23] = assay: Compound was evaluated in vivo for antitumor activity after intraperitoneal administration against L1210(935) for total dose at an optimal dose of 0.2 mg/kg/injection at 1-4 day schedule.; format: functional, Mus musculus; summary of the method: as §2
P388 [24] = assay: Compound was evaluated in vivo for antitumor activity after intraperitoneal administration against P388/L-PAM(14) for mortality range at an optimal dose of 0.2 mg/kg/injection at 1,2,3,4 day schedule.; format: functional, Mus musculus
L1210 [25] = assay: Compound was evaluated in vivo for antitumor activity after intraperitoneal administration against L1210(935) for median day of death at an optimal dose of 0.25 mg/kg/injection at 1,4,7,11day schedule.; format: functional, Mus musculus; summary of the method: as §2
L1210 [26] = assay: Compound was evaluated in vivo for antitumor activity after intraperitoneal administration against L1210(935)for change in body weight at an optimal dose of 1 mg/kg/injection at 1 day schedule.; format: functional, Mus musculus; summary of the method: as §2
P388 [27] = assay: Compound was evaluated in vivo for antitumor activity after intraperitoneal administration against P388/L-PAM(14) for total dose at an optimal dose of 0.2 mg/kg/injection at 1,2,3,4 day schedule.; format: functional, Mus musculus
[28] = Compound was evaluated in vivo for antitumor activity against colon adenocarcinoma 38 after injecting the compound intravenously for percent T/C (value in parentheses indicates the day of evaluation); format: functional, Mus musculus
P388 [29] = assay: Compound was evaluated in vivo for antitumor activity after intraperitoneal administration against P388 (1313) for total dose at an optimal dose of 0.25 mg/kg/injection; format: functional, Mus musculus

`CN(C)CCCNc1ncnc2c1C(=O)C(N1CC1)=C(N1CC1)C2=O` gave a Tumor burden [1] of 1265 mg, a Mortality (P388 [2]) of 22 days and a Survivors (L1210 [3]) of 1. The ILS at 0.75 mg/kg (P388 [4]) was 68%, the Optimal dose (P388 [5]) was 2 mg/kg and the “Median day of death” value (P388 [6]) was 19. For the same compound, the g/mouse (P388 [7]) was 0.9, the ILS at 0.4 mg/kg (L1210 [8]) was 27% and the Mortality (P388 [9]) was 20 days. The ILS at 1 mg/kg (P388 [10]) was 36%, the ILS at 0.75 mg/kg (P388 [11]) was 19% and the “Median day of death” value (L1210 [12]) was 14. The Survivors (P388 [13]) was 0, the ILS at 0.4 mg/kg (P388 [14]) was 43% and the “Change in body weight” value (P388 [15]) was -1.2 g mouse-1. For the same compound, the Tumor burden (B16) was 2002 mg and 3807 mg, the Total dose (L1210 [16]) was 0.5 mg/kg and the Total dose (M5076) was 4 mg/kg. For the same compound, the “Median day of death” value (L1210 [17]) was 14, the ILS at 0.125 mg/kg (P388 [18]) was 10% and the ILS at 0.5 mg/kg (P388 [19]) was 61%. The Total dose (L1210 [20]) was 0.4 mg/kg, the “Median day of death” value (L1210 [21]) was 14 and the “Median day of death” value (P388 [22]) was 18. The Total dose (L1210 [23]) was 0.8 mg/kg, the Mortality (P388 [24]) was 20 days and the “Median day of death” value (L1210 [25]) was 13. The “Change in body weight” value (L1210 [26]) was 0.6 g mouse-1, the Total dose (P388 [27]) was 0.8 mg/kg and the T/C [28] was 102%. The Optimal dose (P388 [29]) was 1 mg/kg.
